Measured values as given in ChEMBL document CHEMBL4513216, “Probing the Open Global Health Chemical Diversity Library for Multistage-Active Starting Points for Next-Generation Antimalarials” (ACS Infect Dis, 2020).

Test: Toxicity liver stage against HepG2, at 10uM
Type: cell-based
Set-up: test concentration 10 uM, cell line HepG2-A16-CD81EGFP
Conditions: human, HepG2-A16-CD81EGFP cells; read-out: INHIBITION
In short: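 Uninfected HepG2-A16-CD81EGFP cells, 3 × 10^3 per well, 1536-well, plated on prespotted compound at 10 μM final, parasite-free screening media added to match infected plates; puromycin 10 μM positive, DMSO 0.5% negative; run in parallel with 48 h PbLuc assay at 37 °C, 5% CO2; viability by CellTiter-Glo luminescence, normalized to controls.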

Structure (SMILES) | cytotoxicity at 10 µM [%]
CCC1(CC)Cc2ccccc2-c2nc(NCCCO)[nH]c(=O)c21 | 10.2
CC(C)(C)c1coc([C@@H]2COCCN2Cc2c[nH]cn2)n1 | 1.21
Cc1ccc(-c2nn(C)c(C(=O)O)c2Br)cc1 | -49.7
O=C(NC1CCCC1)c1nc(COc2ccc3c(c2)OCO3)no1 | 2.87
CC(C)c1nc2cc(NC(=O)c3n[nH]c4c3CCC4)ccc2n1C | -5.37
Cc1nc(-c2noc3ccc(C(=O)NCCN4CCOCC4)cc23)co1 | 15
CN(C)S(=O)(=O)N1C[C@H]2CCC[C@@]2(COCC2CC2)C1 | 6.13
CNC(=O)[C@@H]1COC[C@H]2CN(C(=O)COc3ccccc3)C[C@H]21 | -1.65
CCn1ncc2c1C(COC)CN(Cc1ccsc1)C2 (stereo not drawn) | -7.47
CCc1noc(C2CCCCN2C(=O)c2nnc3ccccc3n2)n1 (stereo not drawn) | 0.795
Cc1cc(CN2CCc3nc(C(C)C)nc(O)c3CC2)c(C)s1 | -0.782
C[C@]1(O)CN(Cc2ncc[nH]2)CC[C@@H]1Oc1cccc(F)c1 | -6.8
COc1ccc(NCC2(O)CCNCC2)cc1OC | 6.2
COC(=O)CC(NC(=O)c1cccc(N2CCCC2=O)c1)c1cccs1 (stereo not drawn) | -51.4
CC(C)NC(=O)c1cnc(Sc2nccn2C)c(Cl)c1 | -41.4
Cc1cc(C(=O)N(C)S(=O)(=O)C(C)C)ccc1F | -54.3
CCc1ccc2c(c1)C(CCNC(=O)c1sccc1C)C(=O)N2 (stereo not drawn) | -52.3
c1ccc(N2CCC(OCC3CCCCO3)CC2)nc1 (stereo not drawn) | -1.03
CN(C)S(=O)(=O)N(Cc1cscn1)c1ccccc1 | -3.91
CCc1nnc(C(C)N2CCN(CCC(C)(C)C)CC2)o1 (stereo not drawn) | 6.61
CCNC(=O)C(C)NC(=O)Nc1ccccc1Cl (stereo not drawn) | 5.72

Structure (SMILES) | cytotoxicity at 10 µM [%]
O=C(C1CCCN(c2nc3ccccc3cc2CO)C1)N1CCCC1 (stereo not drawn) | -47.5
CCS(=O)(=O)N1CCCN(CCCOC)CC1 | 7.73
Cc1nccn1-c1ccc(C(C)NCCc2ccccn2)cc1 (stereo not drawn) | 10.4
O=C(CN1CCCC1c1nc(Cc2ccc(F)cc2)no1)NC1CC1 (stereo not drawn) | 20.6
O=C(NCCC1=CCCCC1)NC1CCCc2c1cnn2CCO (stereo not drawn) | -6.95
CCN(CC1CN(CC2CCC2)CCO1)c1cccnn1 (stereo not drawn) | 2.82
O=C(NCc1ccccc1CN1CCOCC1)c1ccc(Br)cc1F | 12.3
CC(C)(C)c1ccc(C2(C(=O)NCCS(C)(=O)=O)CC2)cc1 | 2.91
CCC(Nc1cccc(Oc2ccccn2)c1)C(N)=O (stereo not drawn) | 9.55
Cc1nc(NC(=O)c2cccnc2N2CCOCC2)sc1C | -0.0261
N#Cc1cc(F)c(N2CCC(NS(=O)(=O)c3cccs3)CC2)c(F)c1 | 8.76
CC(NC(=O)c1cccc[n+]1[O-])c1ccc2c(c1)CCC(=O)N2 (stereo not drawn) | 45.2
CN1CCN(c2ccnc3c(F)cc(Br)cc23)CC1 | 27.2
FC(F)(F)Cn1cc(NCc2cscn2)cn1 | -8.51
CCOC1CCN(C(=O)c2csc(S(N)(=O)=O)c2)CC1 | -11.4
Cc1noc(C)c1CC(=O)NCC(CC(C)C)N1CCOCC1 (stereo not drawn) | -40.6
Cc1cc(S(C)(=O)=O)c(C)c(S(=O)(=O)N2CCCC(C)C2)c1 (stereo not drawn) | 22.6
O=C(NCc1ncc(-c2ccccc2)o1)NC1CCC(O)CC1 (stereo not drawn) | -41.8
CN(CCC#N)C(=O)Cn1nnnc1C(C)(C)C | -46.3
Cc1ccc(-c2nc(CN(Cc3ccco3)C3CCS(=O)(=O)C3)cs2)o1 (stereo not drawn) | 10.3
Cc1csc(C2(NCc3nc(-c4ccco4)no3)CCCC2)n1 | 3.18

Structure (SMILES) | cytotoxicity at 10 µM [%]
Cc1cc(CNc2ccnn2C)ccc1-n1cncn1 | -43.2
COCC(=O)N1CCO[C@]2(CCC[C@H]2COC)C1 | -97.5
Cc1noc(C)c1CN1C[C@@H]2COC[C@H](C(=O)N3CCCO3)[C@@H]2C1 | -66.6
CN1CCC(O)(CCNC(=O)[C@@]23CNC[C@@H]2CN(C2CCCC2)C3)CC1 | -1.92
CC(C)c1nccc(CN2CCCC(O)(CN3CCCC3)C2)n1 (stereo not drawn) | -0.413
CN(CCn1ccc2ccccc21)C(=O)Cc1nnn[nH]1 | -8.93
Cc1ccc(-n2nc(C)c3c2NC(=O)CC3c2cnc(N)s2)cc1 (stereo not drawn) | 5.56
CN1CCN(Cc2nnc(C3CCN(C(CO)CO)CC3)n2C)CC1 | 2.52
CC(=O)c1cnc(N(C)Cc2cnc3ccccc3n2)nc1C | 2.4
CCc1nnc(CN(C)C(=O)CN2CC(c3ccccc3)CC2=O)o1 (stereo not drawn) | -2.96
CCN(CC)C(=O)[C@@H]1C[C@@H](N)CN1c1nc(N(C)C)nc(C)c1C | -24.4
CCC[C@H]1CN(Cc2ccc(N(C)C)nc2)C[C@@H]1NC(=O)CCOC | 15.5
COc1ccccc1OC1CCN(C(=O)C2CCCN(C)C2)CC1 (stereo not drawn) | -53.5
CC(C)CN(Cc1ccsc1)C(=O)CCCn1cncn1 | -47.9
O=C(c1csc(-c2ccc(C(F)(F)F)cc2)n1)N1CCCNCC1 | 6.24
c1cnc(N2CCC3(CCCN(CC4CCCCC4)C3)C2)cn1 (stereo not drawn) | -1.62
COc1cccc(CNC(=O)C(C)n2ccnc2C(C)C)c1OC (stereo not drawn) | -1.68
NCCN1CCC(c2nnc(Cn3ccnc3)n2C2CC2)CC1 | -3.07
CNc1ncc(CN(C)c2ncnc3onc(C)c23)cn1 | -16.8
CC(=O)NCc1cccc(-n2ccnc2-c2cccc(C(=O)O)c2)c1 | -2.29
CC(C)c1ncc(-c2cc(C3CCC3)nc(N)c2C#N)cn1 | -16.1

Structure (SMILES) | cytotoxicity at 10 µM [%]
O=C(c1ccc(Br)o1)N1CCN(Cc2ccc(F)cc2)CC1 | 9.08
COc1ccc(C2CCCN2S(=O)(=O)c2cc(F)ccc2F)cc1 (stereo not drawn) | 0.585
Cn1cc(C2CCCN2C(=O)CCCc2ccccn2)cn1 (stereo not drawn) | -0.222
COc1cc(S(=O)(=O)N2CCc3cc(Br)ccc32)cc(C(=O)O)c1OC | -15.9
CCc1nc(C2CCCN2C(=O)c2ccc3c(c2)nnn3C)no1 (stereo not drawn) | -4.35
CC(C)c1n[nH]c(C2CN(C(=O)Cn3ccccc3=O)CCO2)n1 (stereo not drawn) | -0.924
CCc1nc(C2CCCN2CCCc2nc3ccccc3o2)no1 (stereo not drawn) | -7.92
Cc1nnc(NC(=O)CN2CCc3nn(C)c(=O)cc3C2)s1 | -6.18
CC(NC(=O)Cn1cccn1)c1ccc2c(c1)OCCCO2 (stereo not drawn) | -2.55
Cc1ccc(-c2noc(CN3CCOC(CN(C)C)C3)n2)cc1F (stereo not drawn) | -5.48
c1ccc(OC2CCCC2)c(CNC2CCc3ncnn3C2)c1 (stereo not drawn) | -5.43
Clc1snnc1CN1CCCC(Cn2cncn2)C1 (stereo not drawn) | -7.67
NC(CC1CCCC1)c1ccccc1 (stereo not drawn) | 5.76
COCCNC(=O)C1CN(Cc2csc(C)n2)Cc2ccnn2C1 (stereo not drawn) | -74.2
c1cc(-c2ccc3c(c2)CCC32CCN(c3nncs3)CC2)ccn1 | 20.4
COCC(=O)N1CCC2(CC1)CN(c1ccccn1)CCO2 | -71.2
c1ccc(COC[C@H]2CCC[C@@]23CNCCO3)nc1 | -91.9
O=C(NCCc1cccs1)[C@H]1CO[C@H]2CCN(C3CCC3)C[C@H]2C1 | -116
Cc1noc(C)c1CN1CCO[C@H]2CN(Cc3cccc(F)c3)C[C@H]21 | -99.8
COc1cc(C2c3c(n[nH]c3C)N=C3COC(=O)C32)cc(Br)c1O (stereo not drawn) | 75.4
